Data as given in ChEMBL document CHEMBL5247578, “Effective synthesis of benzimidazoles-imidazo[1,2-a]pyrazine conjugates: A comparative study of mono-and bis-benzimidazoles for antitumor activity” (Eur J Med Chem, 2019).

Experiments:
[1] = test system: NCI-H23; assay: Antiproliferative activity against human NCI-H23 cells assessed as cell growth at 0.000001 M incubated for 48 hrs by SRB assay relative to control; type: functional; conditions: read-out: Activity
[2] = test system: RXF 393; assay: Antiproliferative activity against human RXF 393 cells assessed as cell growth at 0.0001 M incubated for 48 hrs by SRB assay relative to control; type: functional; conditions: read-out: Activity
[3] = test system: HOP-92; assay: Antiproliferative activity against human HOP-92 cells assessed as cell growth inhibition by measuring lethal concentration incubated for 48 hrs by sulforhodamine B assay; type: functional; conditions: read-out: LC50 (the source's name)
[4] = test system: MOLT-4; assay: Antiproliferative activity against human MOLT-4 cells assessed as cell growth at 0.000001 M incubated for 48 hrs by SRB assay relative to control; type: functional; conditions: read-out: Activity
[5] = test system: UACC-257; assay: Antiproliferative activity against human UACC-257 cells assessed as cell growth at 0.0001 M incubated for 48 hrs by SRB assay relative to control; type: functional; conditions: read-out: Activity
[6] = test system: PC-3; assay: Antiproliferative activity against human PC-3 cells assessed as cell growth at 0.0000001 M incubated for 48 hrs by SRB assay relative to control; type: functional; conditions: dose 100 nM, read-out: Activity
[7] = test system: M14; assay: Antiproliferative activity against human M14 cells assessed as cell growth at 0.00001 M incubated for 48 hrs by SRB assay relative to control; type: functional; conditions: read-out: Activity
[8] = test system: HCT-116; assay: Growth inhibition against human HCT-116 cells assessed as total growth inhibitory concentration incubated for 48 hrs by sulforhodamine B assay; type: functional
[9] = test system: EKVX; assay: Growth inhibition against human EKVX cells incubated for 48 hrs by sulforhodamine B assay; type: functional
[10] = test system: SF-268; assay: Antiproliferative activity against human SF-268 cells assessed as cell growth at 0.00000001 M incubated for 48 hrs by SRB assay relative to control; type: functional; conditions: dose 10 nM, read-out: Activity
[11] = test system: SW-620; assay: Antiproliferative activity against human SW620 cells assessed as cell growth at 0.000001 M incubated for 48 hrs by SRB assay relative to control; type: functional; conditions: read-out: Activity
[12] = test system: Hs-578T; assay: Antiproliferative activity against human Hs-578T cells assessed as cell growth at 0.0001 M incubated for 48 hrs by SRB assay relative to control; type: functional; conditions: read-out: Activity
Procedure, shortened: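 NCI-60 five-dose mode, 10^-4 to 10^-8 M in 10-fold steps. RPMI 1640, 5% FBS, 2 mM L-glutamine; 24 h preincubation, then 48 h drug exposure at 37 °C. Stocks in DMSO at 400× the top concentration, diluted in medium with gentamicin. TCA fixation, SRB staining, absorbance at 515 nm. Percent growth from time-zero (Tz), control (C) and test (Ti) readings.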

[13] = test system: MOLT-4; assay: Antiproliferative activity against human MOLT-4 cells assessed as cell growth inhibition by measuring lethal concentration incubated for 48 hrs by sulforhodamine B assay; type: functional; conditions: read-out: LC50 (the source's name)
[14] = test system: RPMI-8226; assay: Antiproliferative activity against human RPMI-8226 cells assessed as cell growth at 0.0001 M incubated for 48 hrs by SRB assay relative to control; type: functional; conditions: read-out: Activity
[15] = test system: PC-3; assay: Antiproliferative activity against human PC-3 cells assessed as cell growth inhibition by measuring lethal concentration incubated for 48 hrs by sulforhodamine B assay; type: functional; conditions: read-out: LC50 (the source's name)
[16] = test system: SK-MEL-28; assay: Antiproliferative activity against human SK-MEL-28 cells assessed as cell growth at 0.0001 M incubated for 48 hrs by SRB assay relative to control; type: functional; conditions: read-out: Activity
[17] = test system: BT-549; assay: Growth inhibition against human BT-549 cells incubated for 48 hrs by sulforhodamine B assay; type: functional
[18] = test system: OVCAR-8; assay: Antiproliferative activity against human OVCAR-8 cells assessed as cell growth at 0.00000001 M incubated for 48 hrs by SRB assay relative to control; type: functional; conditions: dose 10 nM, read-out: Activity
[19] = test system: LOX IMVI; assay: Antiproliferative activity against human LOX IMVI cells assessed as cell growth at 0.00001 M incubated for 48 hrs by SRB assay relative to control; type: functional; conditions: read-out: Activity
[20] = test system: HOP-92; assay: Antiproliferative activity against human HOP-92 cells assessed as cell growth at 0.0001 M incubated for 48 hrs by SRB assay relative to control; type: functional; conditions: read-out: Activity
Procedure, shortened: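 NCI-60 five-dose screen (10^-4 to 10^-8 M). Cells grown in RPMI 1640 with 5% FBS and 2 mM L-glutamine, plated at 5,000-40,000 cells/well and preincubated 24 h. Drug given from DMSO stock, then 48 h at 37 °C, 5% CO2. For adherent lines, cells fixed with cold TCA, SRB-stained and read at 515 nm. Percent growth taken against time-zero and untreated control.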

[21] = test system: COLO 205; assay: Growth inhibition against human COLO 205 cells assessed as total growth inhibitory concentration incubated for 48 hrs by sulforhodamine B assay; type: functional
[22] = test system: CCRF-CEM; assay: Growth inhibition against human CCRF-CEM cells assessed as total growth inhibitory concentration incubated for 48 hrs by sulforhodamine B assay; type: functional
[23] = test system: 786-0; assay: Antiproliferative activity against human 786-0 cells assessed as cell growth at 0.0001 M incubated for 48 hrs by SRB assay relative to control; type: functional; conditions: read-out: Activity
Procedure, shortened: (§1)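 NCI-60 five-dose screen over 10^-4–10^-8 M (10-fold dilutions). Cells grown in RPMI 1640 with 5% FBS and 2 mM L-glutamine, seeded at 5,000–40,000 cells/well and preincubated 24 h. Drug from DMSO stock, 48 h at 37 °C, 5% CO2. Adherent cells TCA-fixed and stained with 0.4% SRB; A515 read. Percent growth = (Ti−Tz)/(C−Tz)×100, or (Ti−Tz)/Tz×100 when Ti<Tz.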

[24] = test system: SK-MEL-28; assay: Growth inhibition against human SK-MEL-28 cells incubated for 48 hrs by sulforhodamine B assay; type: functional
[25] = test system: ACHN; assay: Antiproliferative activity against human ACHN cells assessed as cell growth at 0.0000001 M incubated for 48 hrs by SRB assay relative to control; type: functional; conditions: dose 100 nM, read-out: Activity; procedure, shortened: as §1
[26] = test system: CCRF-CEM; assay: Antiproliferative activity against human CCRF-CEM cells assessed as cell growth at 0.000001 M incubated for 48 hrs by SRB assay relative to control; type: functional; conditions: read-out: Activity; procedure, shortened: as §1
[27] = test system: OVCAR-3; assay: Growth inhibition against human OVCAR-3 cells incubated for 48 hrs by sulforhodamine B assay; type: functional
[28] = test system: UO-31; assay: Antiproliferative activity against human UO-31 cells assessed as cell growth inhibition by measuring lethal concentration incubated for 48 hrs by sulforhodamine B assay; type: functional; conditions: read-out: LC50 (the source's name)
Procedure, shortened: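 NCI-60 five-dose screen (10^-4 to 10^-8 M, 10-fold dilutions; DMSO stocks). Cells in RPMI 1640 with 5% FBS and 2 mM L-glutamine, preincubated 24 h, then exposed 48 h at 37 °C, 5% CO2. Fixed with cold TCA, stained with 0.4% SRB, absorbance read at 515 nm. Time-zero plates used as reference. LC50 taken from [(Ti-Tz)/Tz]×100 […].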

[29] = test system: IGROV-1; assay: Antiproliferative activity against human IGROV-1 cells assessed as cell growth at 0.0000001 M incubated for 48 hrs by SRB assay relative to control; type: functional; conditions: dose 100 nM, read-out: Activity
[30] = test system: PC-3; assay: Growth inhibition against human PC-3 cells assessed as total growth inhibitory concentration incubated for 48 hrs by sulforhodamine B assay; type: functional
[31] = biological target: Albumin (Bos taurus, UniProt P02769); assay: Binding affinity to bovine serum albumin assessed as Stern-Volmer quenching constant by fluorescence spectroscopic method; conditions: cattle
Sequence of Albumin (P02769 whole entry): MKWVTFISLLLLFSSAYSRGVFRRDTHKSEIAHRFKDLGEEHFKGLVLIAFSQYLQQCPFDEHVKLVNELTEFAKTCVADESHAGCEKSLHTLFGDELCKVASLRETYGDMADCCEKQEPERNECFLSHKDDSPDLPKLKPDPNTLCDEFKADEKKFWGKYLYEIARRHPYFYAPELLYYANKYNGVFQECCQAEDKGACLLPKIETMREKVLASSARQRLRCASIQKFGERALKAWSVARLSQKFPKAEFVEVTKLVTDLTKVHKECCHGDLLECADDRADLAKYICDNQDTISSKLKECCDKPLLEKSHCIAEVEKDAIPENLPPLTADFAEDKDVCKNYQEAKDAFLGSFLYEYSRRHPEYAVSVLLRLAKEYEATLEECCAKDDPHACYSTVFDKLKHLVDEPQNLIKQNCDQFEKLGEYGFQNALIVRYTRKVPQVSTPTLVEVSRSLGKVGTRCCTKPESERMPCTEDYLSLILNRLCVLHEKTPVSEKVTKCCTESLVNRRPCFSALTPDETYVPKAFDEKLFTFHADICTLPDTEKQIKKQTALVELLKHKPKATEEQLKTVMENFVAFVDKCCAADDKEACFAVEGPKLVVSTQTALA

Which results are given for `COc1ccc(-c2cn3ccnc3c(-c3ccc4ncn(C5CCCCC5)c4c3)n2)cc1`?
growth at 1 µM [1]: 68%; growth at 100 µM [2]: 19%; CC50 [3]: > 100 µM; growth at 1 µM [4]: 78%; growth at 100 µM [5]: 55%; growth at 0.1 µM [6]: 98%; growth at 10 µM [7]: 9%; TGI [8]: 4.06 µM; GI50 [9]: 3.04 µM; growth at 0.01 µM [10]: 96%; growth at 1 µM [11]: 42%; growth at 100 µM [12]: -3%; CC50 [13]: > 100 µM; growth at 100 µM [14]: 15%; CC50 [15]: > 100 µM; growth at 100 µM [16]: 36%; GI50 [17]: 0.41 µM; growth at 0.01 µM [18]: 105%; growth at 10 µM [19]: 17%; growth at 100 µM [20]: 9%; TGI [21]: 14.4 µM; TGI [22]: > 100 µM; growth at 100 µM [23]: 2%; GI50 [24]: 2.1 µM; growth at 0.1 µM [25]: 100%; growth at 1 µM [26]: 59%; GI50 [27]: 0.411 µM; CC50 [28]: > 100 µM; growth at 0.1 µM [29]: 90%; TGI [30]: > 100 µM; KSV [31]: 1.16 10^5/M

`c1ccc(Cn2cnc3ccc(-c4nc(-c5ccc6c(c5)ncn6C5CCCCC5)cn5ccnc45)cc32)cc1` was tested. Which growth at 1 µM [1] did it give?
The growth at 1 µM was 86%.

What about the growth at 100 µM [2] of the same compound?
The growth at 100 µM was -33%.

And the CC50 [3]?
Its CC50 is 5.5 µM.

And the growth at 1 µM [4]?
Its growth at 1 µM is 64%.

And the growth at 100 µM [5]?
Its growth at 100 µM is -27%.

What about the growth at 0.1 µM [6] of the same compound?
Its growth at 0.1 µM is 96%.

And the growth at 10 µM [7]?
Its growth at 10 µM is -25%.

And the TGI [8]?
Its TGI is 2.63 µM.

What about the GI50 [9] of the same compound?
Its GI50 is 1.75 µM.

What about the growth at 0.01 µM [10] of the same compound?
The growth at 0.01 µM was 96%.

And the growth at 1 µM [11]?
The growth at 1 µM was 108%.

What about the growth at 100 µM [12] of the same compound?
Its growth at 100 µM is 12%.

What about the CC50 [13] of the same compound?
Its CC50 is over 100 µM.

And the growth at 100 µM [14]?
Its growth at 100 µM is -33%.

What about the CC50 [15] of the same compound?
Its CC50 is over 100 µM.

What about the growth at 100 µM [16] of the same compound?
The growth at 100 µM was 13%.

What about the GI50 [17] of the same compound?
Its GI50 is 1.2 µM.

What about the growth at 0.01 µM [18] of the same compound?
The growth at 0.01 µM was 106%.

What about the growth at 10 µM [19] of the same compound?
The growth at 10 µM was -90%.

And the growth at 100 µM [20]?
The growth at 100 µM was -80%.

And the TGI [21]?
The TGI was 3.99 µM.

And the TGI [22]?
Its TGI is over 100 µM.

And the growth at 100 µM [23]?
Its growth at 100 µM is 4%.

What about the GI50 [24] of the same compound?
Its GI50 is 2.43 µM.

And the growth at 0.1 µM [25]?
Its growth at 0.1 µM is 97%.

What about the growth at 1 µM [26] of the same compound?
Its growth at 1 µM is 72%.

What about the GI50 [27] of the same compound?
The GI50 was 2.27 µM.

What about the CC50 [28] of the same compound?
The CC50 was over 100 µM.

And the growth at 0.1 µM [29]?
The growth at 0.1 µM was 93%.

And the TGI [30]?
Its TGI is 7.55 µM.

What about the KSV [31] of the same compound?
The KSV was 1.14 10^5/M.
